Assay results as given in ChEMBL document CHEMBL1135652, “Novel soluble cationic trans-diaminedichloroplatinum(II) complexes that are active against cisplatin resistant ovarian cancer cell lines” (J Med Chem, 2002).
“And” between values parts separate entries of the source, which are not always exact repeats. Equal entries are not always repeated.

Tests used:
[1] = Resistant factor was measured as IC50 41M/ IC50 41McisR; type: functional
[2] = Resistant factor was measured as IC50 CH1/ IC50 CH1cisR; type: functional
41M [3] = test: cytotoxicity against 41M cells incubated for 24 hr in MTT assay.; type: functional, cell-based, Homo sapiens
Summary of the method: (§1)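 Cisplatin-sensitive/resistant ovarian cancer line pairs; platinum complexes dissolved in 10 mM NaClO4 in water (1 mg/mL stock, fresh), added to cultures at final 0–200 μM for 24 h. Survival by MTT, absorbance at 520 nm; IC50 (concentration giving 50% cell killing) taken from % survival vs concentration curves. Quadruplicate experiments.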

41M [4] = test: cytotoxicity against 41McisR cells incubated for 24 hr in MTT assay; type: functional, cell-based, Homo sapiens; summary of the method: as §1
A2780cisR [5] = test: cytotoxicity against A2780cisR cells incubated for 24 hr in MTT assay; type: functional, cell-based, Homo sapiens; summary of the method: as §1
A2780 = test: cytotoxicity against A2780 cells incubated for 24 hr in MTT assay.; type: functional, cell-based, Homo sapiens; summary of the method: as §1
CH1 [6] = test: cytotoxicity against CH1cisR cells incubated for 24 hr in MTT assay; type: functional, cell-based, Homo sapiens; summary of the method: as §1
CH1 [7] = test: cytotoxicity against CH1 cells incubated for 24 hr in MTT assay.; type: functional, cell-based, Homo sapiens; summary of the method: as §1
A2780cisR [8] = test: Resistant factor was measured as […]; type: functional, cell-based

| Substance | RF [1] | RF [2] | IC50 (41M [3]) | IC50 (41M [4]) | IC50 (A2780cisR [5]) | IC50 (A2780) | IC50 (CH1 [6]) | IC50 (CH1 [7]) | RF (A2780cisR [8]) |
| --- | --- | --- | --- | --- | --- | --- | --- | --- | --- |
| trans-ptcl2(NH3)(pz) [listing 1 of 2 here] | 3 and 2.4 | 2.8 and 2 |  |  |  |  |  |  |  |
| trans-ptcl2(pip)(pz) [listing 1 of 2 here] |  |  | 37 µM | 118 µM | 64 µM | 18 µM | 85 µM | 22 µM |  |
| trans-ptcl2(picoline)(pz) [listing 1 of 2 here] | 3.3 | 2.6 |  |  |  |  |  |  | 2.4 |
| trans-ptcl2(pip)(pz) [listing 2 of 2 here] | 3.2 | 3.9 |  |  |  |  |  |  | 3.6 |
| trans-ptcl2(n-butyl amine)(pz) [listing 1 of 2 here] | 1.5 | 1.1 |  |  |  |  |  |  | 1.8 |
| CISPLATIN [listing 1 of 2 here] | 4.1 | 3.8 |  |  |  |  |  |  | 17.3 |
| trans-ptcl2(NH3)(pz) [listing 2 of 2 here] |  |  | 52 µM and 46 µM | 155 µM and 112 µM | 44 µM and 25 µM | 5 µM and 10 µM | 34 µM and 56 µM | 12 µM and 28 µM |  |
| trans-ptcl2(n-butyl amine)(pz) [listing 2 of 2 here] |  |  | 32 µM | 48 µM | 28 µM | 16 µM | 19 µM | 17 µM |  |
| trans-ptcl2(picoline)(pz) [listing 2 of 2 here] |  |  | 45 µM | 147 µM | 24 µM | 10 µM | 42 µM | 16 µM |  |
| CISPLATIN [listing 2 of 2 here] |  |  | 26 µM | 107 µM | 38 µM | 2.2 µM | 23 µM | 6 µM |  |
| TRANSPLATIN |  |  | > 200 µM | > 200 µM | > 200 µM | > 200 µM | > 200 µM | > 200 µM |  |
| trans-ptcl2(IPA)(pz) [listing 1 of 2 here] |  |  | 38 µM | 122 µM | 30 µM | 14 µM | 50 µM | 10 µM |  |
| trans-ptcl2(IPA)(pz) [listing 2 of 2 here] | 3.2 | 5 |  |  |  |  |  |  | 2.1 |
